Data reported in ChEMBL document CHEMBL2311500, “Identification and characterization of small molecules as potent and specific EPAC2 antagonists” (J Med Chem, 2013).
Activity calls are given as the source filed them. No cut-off for these calls is given here.

What was measured:
[1] = molecular target: T1, Rap guanine nucleotide exchange factor 4 (Homo sapiens, UniProt Q8WZA2); assay: Antagonist activity at recombinant EPAC2 (unknown origin) assessed 8-NBD-cAMP substrate fluorescence intensity by substrate competing assay
Target sequence in this assay (Q8WZA2 whole entry): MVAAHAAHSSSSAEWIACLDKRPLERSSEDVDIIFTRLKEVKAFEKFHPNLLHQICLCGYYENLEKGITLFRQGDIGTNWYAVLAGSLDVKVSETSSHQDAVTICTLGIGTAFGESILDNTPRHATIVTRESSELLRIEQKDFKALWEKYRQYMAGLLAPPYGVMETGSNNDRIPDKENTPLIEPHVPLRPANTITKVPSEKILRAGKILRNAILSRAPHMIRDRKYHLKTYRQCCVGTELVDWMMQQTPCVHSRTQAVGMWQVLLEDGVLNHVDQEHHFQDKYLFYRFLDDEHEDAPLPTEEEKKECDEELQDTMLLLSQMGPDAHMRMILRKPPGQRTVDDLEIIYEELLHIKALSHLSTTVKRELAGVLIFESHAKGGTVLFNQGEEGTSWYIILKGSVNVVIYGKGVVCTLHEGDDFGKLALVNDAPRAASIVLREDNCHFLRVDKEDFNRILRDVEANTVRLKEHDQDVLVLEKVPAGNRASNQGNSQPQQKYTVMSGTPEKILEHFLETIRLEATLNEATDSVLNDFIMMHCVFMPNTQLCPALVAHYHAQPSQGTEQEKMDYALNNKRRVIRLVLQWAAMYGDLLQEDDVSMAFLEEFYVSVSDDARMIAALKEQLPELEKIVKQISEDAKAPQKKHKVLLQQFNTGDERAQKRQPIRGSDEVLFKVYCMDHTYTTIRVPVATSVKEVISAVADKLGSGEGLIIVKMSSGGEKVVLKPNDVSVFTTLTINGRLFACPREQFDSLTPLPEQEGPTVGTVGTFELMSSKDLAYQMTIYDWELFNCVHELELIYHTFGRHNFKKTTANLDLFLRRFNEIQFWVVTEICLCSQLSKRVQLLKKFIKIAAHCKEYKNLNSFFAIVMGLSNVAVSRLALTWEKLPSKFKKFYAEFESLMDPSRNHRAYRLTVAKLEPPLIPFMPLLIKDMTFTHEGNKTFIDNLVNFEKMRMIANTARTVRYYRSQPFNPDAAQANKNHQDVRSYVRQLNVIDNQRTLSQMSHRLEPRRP

Homo sapiens [2] = organism: Homo sapiens; assay: Inhibition of PKA1 (unknown origin) assessed as inhibition of cAMP-induced activation at 25 uM by spectrophotometric analysis
Procedure, shortened: (§1)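 Coupled pyruvate kinase/lactate dehydrogenase assay following NADH oxidation at 340 nm, at room temperature. The reaction was started with Kemptide (0.26 mM final). H89 (25 µM) served as the inhibition control.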

Homo sapiens [3] = organism: Homo sapiens; assay: Inhibition of PKA2 (unknown origin) assessed as inhibition of cAMP-induced activation at 25 uM by spectrophotometric analysis; procedure, shortened: as §1
HEK293 = assay: Inhibition of N-terminal CFP/C-terminal YFP tagged PKA (unknown origin) expressed in HEK293 cells assessed as inhibition of 8-Br-cAMP-AM-induced activation at 10 uM by FRET assay; assay type: cell-based; details: Homo sapiens
[4] = molecular target: T1, Rap guanine nucleotide exchange factor 4; details: HEK293, 10 uM
Target sequence in this assay (Q8WZA2 whole entry, looked up): as the sequence (Q8WZA2 whole entry) above

[5] = molecular target: T2, Rap guanine nucleotide exchange factor 3 (Homo sapiens) (UniProt O95398); assay: Inhibition of recombinant EPAC1 (unknown origin) assessed as inhibition of cAMP-mediated RAP1-GDP exchange activity at 25 uM by spectrofluorometric analysis
T2 sequence (whole entry): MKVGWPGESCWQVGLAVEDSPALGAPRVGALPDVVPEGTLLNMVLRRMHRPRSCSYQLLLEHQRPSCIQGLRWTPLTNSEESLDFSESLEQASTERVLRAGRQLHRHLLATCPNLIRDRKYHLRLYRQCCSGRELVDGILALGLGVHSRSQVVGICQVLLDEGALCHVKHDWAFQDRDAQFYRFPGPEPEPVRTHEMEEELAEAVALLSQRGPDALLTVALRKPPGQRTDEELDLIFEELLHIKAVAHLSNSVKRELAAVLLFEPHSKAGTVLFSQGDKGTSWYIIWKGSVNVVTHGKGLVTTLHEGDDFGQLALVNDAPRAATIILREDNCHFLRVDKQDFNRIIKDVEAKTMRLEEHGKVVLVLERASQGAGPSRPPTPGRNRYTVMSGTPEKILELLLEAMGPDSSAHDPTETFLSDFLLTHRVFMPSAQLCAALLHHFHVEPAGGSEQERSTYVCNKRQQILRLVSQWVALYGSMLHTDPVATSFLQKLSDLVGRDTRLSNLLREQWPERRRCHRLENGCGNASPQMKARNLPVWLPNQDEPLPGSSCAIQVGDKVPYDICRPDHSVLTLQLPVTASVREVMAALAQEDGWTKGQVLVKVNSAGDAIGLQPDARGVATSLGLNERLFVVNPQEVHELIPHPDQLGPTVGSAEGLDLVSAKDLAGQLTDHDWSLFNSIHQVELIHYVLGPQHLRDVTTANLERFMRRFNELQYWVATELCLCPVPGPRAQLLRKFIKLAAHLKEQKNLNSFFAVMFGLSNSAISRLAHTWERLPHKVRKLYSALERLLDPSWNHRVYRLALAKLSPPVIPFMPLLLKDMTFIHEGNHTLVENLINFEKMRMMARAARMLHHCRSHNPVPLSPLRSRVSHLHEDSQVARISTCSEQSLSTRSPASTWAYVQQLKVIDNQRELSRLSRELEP
Procedure, shortened: (§2)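 Purified recombinant full-length EPAC1 or EPAC2 with 0.2 µM Mant-GDP-loaded Rap1B(1-167) in 50 mM Tris pH 7.5, 50 mM NaCl, 5 mM MgCl2, 1 mM DTT and 20 µM unlabeled GDP. […] Fluorescence decay (ex 366/em 450 nm) was recorded every 60 s over 6000 s.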

[6] = molecular target: T2, Rap guanine nucleotide exchange factor 3 (Homo sapiens); assay: Inhibition FL-tagged full length human EPAC1 expressed in HEK293 cells assessed as inhibition of 007-AM-induced activation at 10 uM by FRET assay; assay type: cell-based
[7] = molecular target: T1, Rap guanine nucleotide exchange factor 4; assay: Inhibition of recombinant EPAC2 (unknown origin) assessed as inhibition of cAMP-mediated guanine nucleotide exchange factor activity at 25 uM by spectrofluorometric analysis; procedure, shortened: as §2
Target sequence in this assay (Q8WZA2 whole entry, looked up): as the sequence (Q8WZA2 whole entry) above

Row | Compound | IC50 [1] | other results
1 | Cc1cc(C)c(S(=O)(=O)n2ccc3ccccc32)c(C)c1 | 1.2 µM | –
2 | O=S(=O)(NCCNC/C=C/c1ccc(Br)cc1)c1cccc2cnccc12 | – | inhibition (Homo sapiens [2]): Active; inhibition (Homo sapiens [3]): Active
3 | Cc1cc(C)c(S(=O)(=O)c2ccc(OC3CCN(C(=O)OC(C)(C)C)CC3)cc2)c(C)c1 | > 300 µM | –
4 | Cc1cc(C)c(S(=O)(=O)n2cc(C)cc2C)c(C)c1 | – | inhibition (HEK293): inactive; inhibition (Homo sapiens [2]): inactive; inhibition [4]: Active; inhibition [5]: inactive; inhibition [6]: inactive; inhibition [7]: Active; inhibition (Homo sapiens [3]): inactive
5 | Cc1cc(C)c(S(=O)(=O)n2ccc3cccnc32)c(C)c1 | 2.4 µM | –
6 | Cc1cc(C)c(S(=O)(=O)c2ccc(OC3CCCCC3)cc2)c(C)c1 | > 300 µM | –
7 | CCc1cccn1S(=O)(=O)c1cc(C)cc(C)c1 | 4.7 µM | –
8 | CCc1cccn1S(=O)(=O)c1ccccc1C | 5.3 µM | –
9 | Cc1ccc(S(=O)(=O)c2c(C)cc(C)cc2C)cc1 | – | inhibition (Homo sapiens [2]): inactive; inhibition [5]: inactive; inhibition [7]: Active; inhibition (Homo sapiens [3]): inactive
10 | Cc1cc(C)c(S(=O)(=O)n2ccc3ccncc32)c(C)c1 | 12.6 µM | –
11 | Cc1cc(C)c(S(=O)(=O)n2ccc3ncccc32)c(C)c1 | 3.8 µM | –
12 | Cc1cc(C)c(S(=O)(=O)c2ccc(O)cc2)c(C)c1 | 13.5 µM | –
13 | Cc1cc(C)c(Nc2cc(Cl)cc(Cl)c2)c(C)c1 | 0.9 µM | –
14 | Cc1cc(C)c(S(=O)(=O)c2ccc(-c3ccc(F)nc3)cc2)c(C)c1 | > 300 µM | –
15 | Cc1cc(C)c(Nc2cc(Cl)ccc2Cl)c(C)c1 | 0.4 µM | inhibition (Homo sapiens [2]): inactive; inhibition [5]: inactive; inhibition [7]: Active; inhibition (Homo sapiens [3]): inactive
16 | Cc1cc(C)c(S(=O)(=O)n2ccc3cnccc32)c(C)c1 | 8.9 µM | –
17 | CCc1cccn1S(=O)(=O)c1ccc(C)cc1 | 4 µM | –
18 | Cc1ccc(Nc2c(C)cc(C)cc2C)cc1 | 3.8 µM | –
19 | CCCCCc1ccc(S(=O)(=O)c2c(C)cc(C)cc2C)cc1 | > 300 µM | –
20 | COC(=O)c1ccc2c(ccn2S(=O)(=O)c2c(C)cc(C)cc2C)c1 | > 300 µM | –

The next lines start with results.

Row | IC50 [1] | Compound | other results
21 | 1.9 µM | COc1ccc(S(=O)(=O)c2c(C)cc(C)cc2C)cc1 | –
22 | > 300 µM | Cc1cc(C)c(S(=O)(=O)c2ccc(OCCN)cc2)c(C)c1 | –
23 | > 300 µM | CCc1cccn1S(=O)(=O)c1ccc(C(F)(F)F)cc1 | –
24 | 18 µM | Nc1ccc(Nc2ccc(N)cc2S(=O)(=O)O)cc1 | –
25 | 4 µM | Cc1cc(C)c(S(=O)(=O)c2ccc(I)cc2)c(C)c1 | –
26 | > 300 µM | Cc1cc(C)c(S(=O)(=O)c2ccc(C3CCCCC3)cc2)c(C)c1 | –
27 | 0.7 µM | Cc1cc(C)c(S(=O)(=O)c2cc(C)c(C)cc2C)c(C)c1 | –
28 | > 300 µM | Cc1cc(C)c(S(=O)(=O)c2ccc(OC3CCNCC3)cc2)c(C)c1 | –
29 | 10.8 µM | Cc1cc(C)c(S(=O)(=O)n2ccc3cc(C(=O)O)ccc32)c(C)c1 | –
30 | 1.3 µM | CCc1cccn1S(=O)(=O)c1ccc(C)cc1C | –
31 | 8 µM | CCc1cccn1S(=O)(=O)c1ccc(OC)cc1 | –
32 | > 300 µM | Cc1cc(C)c(Nc2nc(C)c(C)s2)c(C)c1 | –
